Measurements collected from several papers.
Compare with care: the assays were run in different laboratories.
Target: Vascular endothelial growth factor receptor 1 (FLT1, Homo sapiens, UniProt P17948)
Sequence (P17948 827-1158, limits assumed, as in one of the studies): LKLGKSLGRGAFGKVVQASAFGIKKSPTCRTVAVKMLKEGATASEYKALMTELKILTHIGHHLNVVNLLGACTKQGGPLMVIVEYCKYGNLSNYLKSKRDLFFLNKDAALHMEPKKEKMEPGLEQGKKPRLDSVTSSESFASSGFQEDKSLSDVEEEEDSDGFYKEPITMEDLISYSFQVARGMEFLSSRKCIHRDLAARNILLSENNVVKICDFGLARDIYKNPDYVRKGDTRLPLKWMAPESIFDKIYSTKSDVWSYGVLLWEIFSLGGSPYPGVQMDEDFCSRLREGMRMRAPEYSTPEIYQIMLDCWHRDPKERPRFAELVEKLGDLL

Compound	test	measurement	result
Cc1ccc(NC(=O)c2ccc(C)c(C(F)(F)F)c2)cc1C#Cc1nn(C2CCC(O)CC2)c2ncnc(N)c12 (centres unmarked)	enzyme activity, inhibitor, radiometric	IC50	0.015 µM
Cc1ccc(C(=O)Nc2ccc(Oc3cc4cnn(C)c4cc3-c3cn[nH]c3)c(F)c2)c(=O)n1-c1ccc(F)cc1	enzyme activity in cells, inhibitor	IC50	> 1 µM
CC(C)(C)n1nc(-c2ccc3nc(OC4CC4)ccc3c2)c(C(N)=O)c1N	cell-free assay	IC50	8.38 µM
CNC(=O)c1cc2c(Oc3ccc(NC(=O)C4(C(=O)Nc5ccc(F)cc5)CC4)cc3)ccnc2cc1OC	enzyme activity, inhibitor, radiometric	IC50	0.013 µM
COc1ccc2c(Oc3ccc4c(C(=O)Nc5ccccc5N)cccc4c3)ccnc2c1	enzyme activity, inhibitor	IC50	0.008 µM
CC(C)(C)n1nc(-c2cnc3cc(OC4CC4)ccc3c2)c(C(N)=O)c1N	cell-free assay	IC50	> 10 µM
C=CC(=O)Nc1cccc(CN2C(=O)N(c3c(Cl)c(OC)cc(OC)c3Cl)Cc3cnc(NCCCCN(CC)CC)nc32)c1	binding, competition with immobilised ligand	Kd	0.032 µM
Cc1cnc(-c2ccc(-c3ccc(NC(=O)Nc4c(F)cc(F)cc4F)cc3F)c3c2C(=O)NC3)[nH]1	binding, competition with immobilised ligand	Kd	0.013 µM
